Experimental data: PubChem BioAssay AID704 (The Scripps Research Institute Molecular Screening Center, 2007)
The whole screen tested about 97,000 compounds, of which about 770 (0.79%) were called active. The full list was thinned out, with actives kept by preference. Unmarked numbers belong to inactive results.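 How the source made its calls: active means inhibition above the screen-wide mean plus 3 SD (cut at about 35% in these data); inactive means the rest.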

molecular target: Protein Rev (Human immunodeficiency virus type 1 group M subtype B (isolate WMJ22)) (UniProt P05866); assay: HIV-1 Rev-RRE binding inhibitors, primary screen, biochemical, FRET, protein-RNA interaction (AID 704); details: Rev peptide-RRE RNA binding, at 8 µM, hits give high values
Outline: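 Assay system: Labelled RRE RNA duplex and labelled Rev peptide | Times: 5 min preincubation and 15 min binding, 25 °C | Detection: FRET, ex 480 nm, em 540 and 671 nm | Evaluation: % inhibition of FRET ratio versus controls | Benchmarks: DMSO wells as 0% and neomycin B wells as 100% inhibition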

Protein Rev (Human immunodeficiency virus type 1 group M subtype B (isolate WMJ22)), sequence (P05866 whole entry, looked up): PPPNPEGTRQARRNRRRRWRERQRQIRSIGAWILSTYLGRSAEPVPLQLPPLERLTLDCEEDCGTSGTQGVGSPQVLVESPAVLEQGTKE

Row | SMILES | inhibition
1 | O=C(Cc1c[nH]c2ccccc12)OCCOC(=O)Cc1c[nH]c2ccccc12 | 3.26%
2 | CCOC(=O)c1sc(NC(=O)c2ccncc2)nc1C | 4.33%
3 | N#CC1=C(N)C(C#N)(C#N)[C@H](c2ccsc2)[C@H]2COCC=C12 | 35.5%
4 | O=C(Nc1sc2c(c1-c1nc3ccccc3[nH]1)CCCC2)C1CC1 | 12.5%
5 | CNC(=O)/C(=C\C=C\c1ccccc1)NC(=O)c1ccc([N+](=O)[O-])cc1 | 3.26%
6 | COc1ccc(N(CC(=O)NC2CCCCC2)S(=O)(=O)c2c(C)[nH]c(=O)[nH]c2=O)cc1 | -2.97%
7 | COC(=O)C1=C(C)NC2=C(C(=O)c3ccccc32)C1c1ccc(-c2ccc(C(=O)O)cc2)o1 (centres undefined) | 41.7% (active)
8 | CCOC(=O)c1sc(C)c2c1NC(C)(c1cccc3ccccc13)NC2=O (centres undefined) | 18.2%
9 | CCCC(=O)n1nc(-c2ccccc2)nc1N | 0.74%
10 | OC(COCCC12CC3CC(CC(C3)C1)C2)CN1CCCCC1 (centres undefined) | -1.79%
11 | CCOC(=O)c1[nH]c2ccccc2c1N=C(C)N(CC)CC | 65% (active)
12 | COc1ccc([N+](=O)[O-])cc1NC(=O)CCc1ccccc1 | 1.01%
13 | CCOC(=O)c1cc2n(c1N)-c1ccccc1C2=O | 107% [fluorescence artefact?] (active)
14 | Cc1ccc(-n2c(CNc3ccc(F)cc3)nnc2SCC(=O)N2CCOCC2)cc1 | 5.16%
15 | O=C(C1=C(O)C(=O)N(Cc2ccccc2)C1c1cccnc1)c1ccco1 (centres undefined) | 7.49%
16 | CCCCOC(=O)Cn1c(=O)n(CC(=O)OCCCC)c2cc(C)ccc21 | 3.29%
17 | Cc1cccc(C)c1N1CCN(S(=O)(=O)N2CCOCC2)CC1 | 8.84%
18 | Cc1cccc(NC(=O)CSc2nc3c(c(=O)[nH]2)CCCC3)c1C | 5.45%
19 | CCN1C(=O)C(CC(=O)Nc2cc(C)ccc2C)SC1=Nc1ccc(S(N)(=O)=O)cc1 (centres undefined) | 9.41%
20 | O=C(CC12CC3CC(CC(C3)C1)C2)Nc1ccc2c(c1)COC2=O | 11.5%

Row | SMILES | inhibition
21 | CCOC(=O)c1[nH]c2ccc(C)cc2c1N=C(C)N(C)C | 7.68%
22 | COc1ccc(CNC(=O)C2CCC(CNc3c(N4CCOCC4)c(=O)c3=O)CC2)cc1 (centres undefined) | -0.22%
23 | Cc1[nH]n(-c2ccccc2)c(=O)c1CCOC(=O)c1ccc(C(F)(F)F)cc1 | 3.64%
24 | COc1ccc(-c2nn(C)c(=O)c3ccccc23)cc1NC(=O)COc1ccccc1 | 0.74%
25 | Cc1cc(N2CCN(S(=O)(=O)c3ccc(C)c(C)c3)CC2)c2ccccc2n1 | 16.5%
26 | O=C(c1ccc2c(c1)OCO2)N1CCOCC1 | 2.74%
27 | Brc1ccc(C2=CC(c3ccco3)n3ncnc3N2)cc1 (centres undefined) | 124% [fluorescence artefact?] (active)
28 | Cc1cccc(CSc2nnc(NC(=O)CSc3nnc(C)s3)s2)c1 | 2.97%
29 | Cc1nn(CCOc2ccccc2)c(=O)n1-c1ccccc1F | 5.48%
30 | O=C(NCCOc1ccccc1)c1ccccc1 | 7.52%
31 | CCN(CC)c1ccc(/C=N/Nc2nc(C)cc(=O)[nH]2)cc1 | 15.3%
32 | CCOC(=O)c1c(NC(=S)Nc2ccccc2)sc2c1CCN(C)C2 | 103% [fluorescence artefact?] (active)
33 | COc1ccc(C2CC(c3ccc(C)cc3)Nc3nc(N)nn32)cc1 (centres undefined) | 3.26%
34 | COc1ccc(C(=O)N2CC3(C)CC2CC(C)(C)C3)cc1OC (centres undefined) | 1.95%
35 | CCOC(=O)c1cnn(Cc2ccccc2Cl)c1N | 3.78%
36 | Cc1ccc(-n2c(C)cc(/C=N/Nc3ccc([N+](=O)[O-])cn3)c2C)c(C)c1 | 31.5%
37 | CCCCCCNC(=O)CSc1nccn1Cc1ccccc1 | 1.79%
38 | O=c1c2ccccc2c(-c2ccc(Br)cc2)nn1Cc1ccccc1 | 10.1%
39 | CCc1ccc2nc3sc(C(=O)Nc4nnc(CC)s4)c(N)c3cc2c1 | 89.2% [fluorescence artefact?] (active)
40 | Cn1c(SCC(=O)N2CCCc3ccccc32)nc2ccccc2c1=O | 3.69%

Row | SMILES | inhibition
41 | CC(C)(C)n1nnnc1C(c1ccc(Cl)cc1)N1CCSCC1 (centres undefined) | 3.16%
42 | CC1CN(c2nc(-c3ccccc3)nnc2-c2ccccc2)CC(C)O1 (centres undefined) | 8.23%
43 | Cn1nc(C(F)(F)F)c(C(=O)Nc2cccc(C(F)(F)F)c2)c1SCc1ccc(Cl)cc1 | 9.7%
44 | COc1ccccc1C(c1nnnn1C(C)(C)C)N1CCN(Cc2ccccc2)CC1 (centres undefined) | 5.48%
45 | CCOC(=O)CSc1nc2c(sc(=S)n2CCc2ccccc2)c(=O)n1Cc1ccco1 | 7.11%
46 | CCN(CC)C(=O)CSc1nnc(C2CCCCC2)o1 | -0.19%
47 | CC1=CC(C)(C)Nc2ccc(OC(=O)C(Cc3ccccc3)N3C(=O)C4CCCCC4C3=O)cc21 (centres undefined) | -0.51%
48 | CC(C)=C1SC(N2CCN(c3cccc(C)c3)CC2)=NC1=O | 3.88%
49 | CC(CN1CCOCC1)c1ccccc1 (centres undefined) | 10.4%
50 | C=CCC(NCc1ccco1)c1ccc(OC)cc1 (centres undefined) | 2.12%
51 | CCOCc1nnc(NC(=O)CSc2ccc(C)cc2)s1 | 6.99%
52 | CSc1nc(N(C)NC(=O)c2cccc(C)c2)c2ccccc2n1 | 3.84%
53 | C=CCc1ccc(OCCOc2cccc(/C=N/n3cnnc3)c2)c(OC)c1 | -0.22%
54 | Cc1ccc(-c2nnc(-n3nnc4ccccc43)c3ccccc23)cc1 | -4.36%
55 | CCCCCCn1c(CN2CCCC(C)C2)nc2c1c(=O)n(C)c(=O)n2C (centres undefined) | 7.64%
56 | Oc1ccc2ccc3cccc[n+]3c2c1 | 120% [fluorescence artefact?] (active)
57 | COc1ccc(-n2nc(C(=O)NCC(=O)Nc3cccc(C)n3)c3ccccc3c2=O)cc1 | 6.83%
58 | CC(=O)Nc1cccc(/C(C)=N/NC(=O)c2ccccc2Cl)c1 | -0.39%
59 | O=C(Nc1nccs1)C1CCN(S(=O)(=O)c2ccc(Cl)c(C(F)(F)F)c2)CC1 | 11.3%
